Molecular target: T1, Nuclear receptor subfamily 1 group I member 2 (Homo sapiens, UniProt O75469)
T1 sequence (O75469 whole entry): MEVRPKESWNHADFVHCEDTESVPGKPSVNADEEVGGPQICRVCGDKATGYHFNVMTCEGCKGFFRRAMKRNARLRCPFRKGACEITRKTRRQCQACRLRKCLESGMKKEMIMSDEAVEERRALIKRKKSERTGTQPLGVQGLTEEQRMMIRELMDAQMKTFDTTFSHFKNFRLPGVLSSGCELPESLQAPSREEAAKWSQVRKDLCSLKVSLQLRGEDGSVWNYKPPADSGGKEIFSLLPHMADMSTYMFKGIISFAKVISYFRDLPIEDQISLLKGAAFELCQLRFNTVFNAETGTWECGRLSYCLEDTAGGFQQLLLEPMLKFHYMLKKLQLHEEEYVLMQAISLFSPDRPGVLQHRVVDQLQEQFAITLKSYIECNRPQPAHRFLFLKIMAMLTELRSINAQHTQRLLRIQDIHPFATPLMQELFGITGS
Assay: Agonist activity at PXR in human HepaRG cells assessed as upregulation of CYP2B6 mRNA expression at 10 uM by RT-qPCR analysis; call rule not given here
Format: cell-based
Summary of the method: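 HepaRG cells exposed to test agents at 10 μM, with rifampicin (10 μM) as reference agonist. CYP2B6 mRNA quantified by RT-qPCR, normalized to β-ACTIN housekeeping gene. Mean ± SD, n = 3.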

Activity	SMILES
Active	C=C1[C@H](OC(=O)c2cccnc2)C[C@H]2[C@@H](/C=C(\C)C(=O)[C@@]3(OC(C)=O)C[C@H](C)[C@H](OC(=O)c4ccccc4)[C@@H]3[C@H]1OC(C)=O)C2(C)C

System: HEK-293T
Assay: Cytotoxicity against human HEK293T cells assessed as reduction in cell viability at 10 uM measured after 24 hrs by CCK8 assay
Format: cell-based

SMILES	Activity
C=C1CC[C@H]2[C@@H](/C=C(\C)C(=O)[C@@]3(O)C[C@H](C)[C@H](O)[C@@H]3[C@H]1O)C2(C)C	Non-Toxic
C=C1[C@H](O)C[C@H]2[C@@H](/C=C(\C)C(=O)[C@@]3(OC(C)=O)C[C@H](C)[C@H](OC(=O)c4ccccc4)[C@@H]3[C@H]1OC(C)=O)C2(C)C	Non-Toxic
C=C1CC[C@H]2[C@@H](/C=C(\C)C(=O)[C@@]3(OC(C)=O)C[C@H](C)[C@H](OC(=O)/C=C/c4ccccc4)[C@@H]3[C@H]1O)C2(C)C	Toxic
C=C1C(=O)C[C@H]2[C@@H](/C=C(\C)C(=O)[C@@]3(OC(C)=O)C[C@H](C)[C@H](OC(=O)c4ccccc4)[C@@H]3[C@H]1OC(C)=O)C2(C)C	Toxic
C=C1CC[C@H](C(C)(C)O)/C=C/C(C)=C\[C@@]2(O)C[C@H](C)[C@H](OC(=O)c3ccccc3)[C@@H]2[C@H]1OC(C)=O	Non-Toxic
C=C1CC[C@H]2[C@@H](/C=C(\C)C(=O)[C@@]3(OC(C)=O)C[C@H](C)[C@H](O)[C@@H]3[C@H]1OC(=O)/C=C/c1ccccc1)C2(C)C	Toxic
C=C1[C@H](OC(C)=O)C[C@H]2[C@@H](/C=C(\C)C(=O)[C@@]3(O)C[C@H](C)[C@H](OC(C)=O)[C@@H]3[C@H]1OC(C)=O)C2(C)C	Non-Toxic
CC(=O)O[C@]12C[C@H](C)[C@H](OC(=O)c3ccccc3)[C@@H]1/C=C(\CO)C(=O)C[C@H]1[C@@H](/C=C(\C)C2=O)C1(C)C	Non-Toxic
C=C1CC[C@H]2[C@@H](C[C@@H](C)C(=O)[C@@]3(OC(C)=O)C[C@H](C)[C@H](OC(=O)c4ccccc4)[C@@H]3[C@H]1OC(C)=O)C2(C)C	Non-Toxic
CC(=O)OC/C1=C/C[C@H]2[C@@H](/C=C(\C)C(=O)[C@@]3(OC(C)=O)C[C@H](C)[C@H](OC(=O)c4ccccc4)[C@@H]3[C@H]1OC(C)=O)C2(C)C	Non-Toxic
C=C1[C@H](OC(=O)c2cccnc2)C[C@H]2[C@@H](/C=C(\C)C(=O)[C@@]3(OC(C)=O)C[C@H](C)[C@H](OC(=O)c4ccccc4)[C@@H]3[C@H]1OC(C)=O)C2(C)C	Non-Toxic
C=C1[C@H](OC(=O)c2ccco2)C[C@H]2[C@@H](/C=C(\C)C(=O)[C@@]3(O)C[C@H](C)[C@H](O)[C@@H]3[C@H]1O)C2(C)C	Non-Toxic
C=C1CC[C@H]2[C@@H]([C@@H]3O[C@]4(C=C3C)C[C@H](C)[C@H](OC(=O)c3ccccc3)[C@@H]4[C@H]1OC(C)=O)C2(C)C	Non-Toxic
C=C1CC[C@H](C(C)(C)OC)/C=C/C(C)=C\[C@@]2(O)C[C@H](C)[C@H](OC(=O)c3ccccc3)[C@@H]2[C@H]1OC(C)=O	Non-Toxic
CC(=O)O[C@@H]1[C@H]2[C@@H](OC(=O)c3ccccc3)[C@@H](C)C[C@]2(OC(C)=O)C(=O)/C(C)=C/[C@@H]2[C@H](CC[C@H]1C)C2(C)C	Non-Toxic
C=C1[C@H](OC(C)=O)C[C@H]2[C@@H](/C=C(\C)C(=O)[C@@]3(O)C[C@H](C)[C@H](O)[C@@H]3[C@H]1O)C2(C)C	Non-Toxic
CC(=O)O[C@]12C[C@H](C)[C@H](OC(=O)c3cccnc3)[C@@H]1[C@H]1O[C@@]1(C)CC[C@H]1[C@@H](/C=C(\C)C2=O)C1(C)C	Non-Toxic

SMILES	Activity
CC(=O)O[C@H]1[C@@H](C)[C@H](OC(=O)c2ccccc2)C[C@H]2[C@@H](C[C@@H](C)C(=O)[C@@]3(OC(C)=O)C[C@H](C)[C@H](OC(=O)c4ccccc4)[C@H]13)C2(C)C	Non-Toxic
C=C(C)[C@@H]1/C=C/C(C)=C\[C@@]2(O)C[C@H](C)[C@H](OC(=O)c3ccccc3)[C@@H]2[C@@H](OC(C)=O)C(=C)CC1	Non-Toxic
C=C1CC[C@H]2[C@@H](/C=C(\C)C(=O)[C@@]3(OC(C)=O)C[C@H](C)[C@H](OC(=O)/C=C/c4ccccc4)[C@@H]3[C@H]1OC(C)=O)C2(C)C	Non-Toxic
C=C1CC[C@H]2[C@@H](/C=C(\C)C(=O)[C@@]3(O)C[C@H](C)[C@H](O)[C@@H]3C1=O)C2(C)C	Toxic
C=C1[C@H](OC(=O)c2ccccc2)C[C@H]2[C@@H]([C@H]3O[C@]3(C)C(=O)[C@@]3(OC(C)=O)C[C@H](C)[C@H](OC(=O)c4ccccc4)[C@@H]3[C@H]1OC(C)=O)C2(C)C	Non-Toxic
C=C1[C@H](OC(=O)c2ccccc2)C[C@H]2[C@@H](/C=C(\C)C(=O)[C@@]3(OC(C)=O)C[C@H](C)[C@H](OC(=O)c4ccccc4)[C@@H]3[C@H]1OC(C)=O)C2(C)C	Non-Toxic
C=C1[C@H](OC(=O)c2ccccc2)C[C@H]2[C@@H](/C=C(\C)C(=O)[C@@]3(O)C[C@H](C)[C@H](O)[C@@H]3[C@H]1OC(=O)c1ccccc1)C2(C)C	Non-Toxic
C=C1[C@H](OC(=O)c2ccccc2)C[C@H]2[C@@H](/C=C(\C)[C@H](OC(C)=O)[C@@]3(O)C[C@H](C)[C@H](OC(=O)c4ccccc4)[C@@H]3[C@H]1OC(C)=O)C2(C)C	Non-Toxic
C=C1CC[C@H]2[C@@H](/C=C(\C)C(=O)[C@@]3(OC(C)=O)C[C@H](C)[C@H](OC(=O)c4cccnc4)[C@@H]3[C@H]1OC(C)=O)C2(C)C	Non-Toxic
CC(=O)OC/C1=C/C[C@H]2[C@@H](/C=C(\C)C(=O)[C@@]3(O)C[C@H](C)[C@H](OC(C)=O)[C@@H]3[C@H]1OC(C)=O)C2(C)C	Non-Toxic
CC(=O)O[C@@H]1[C@H]2[C@@H](OC(=O)c3ccccc3)[C@@H](C)C[C@]2(OC(C)=O)C(=O)[C@@]2(C)O[C@@H]2[C@@H]2[C@H](C[C@@H](OC(=O)c3ccccc3)[C@]13CO3)C2(C)C	Non-Toxic
C=C1[C@H](OC(=O)c2ccccc2)C[C@H]2[C@@H](/C=C(\C)C(=O)[C@@]3(O)C[C@H](C)[C@H](OC(=O)c4ccccc4)[C@@H]3[C@H]1OC(C)=O)C2(C)C	Non-Toxic
C=C1[C@H](OC(=O)c2cccs2)C[C@H]2[C@@H](/C=C(\C)C(=O)[C@@]3(O)C[C@H](C)[C@H](O)[C@@H]3[C@H]1O)C2(C)C	Non-Toxic
C/C1=C\[C@@H]2[C@H](CC(=O)/C(COC(=O)c3ccccc3)=C/[C@H]3[C@@H](O)[C@@H](C)C[C@]3(O)C1=O)C2(C)C	Non-Toxic
C=C1[C@H](O)C[C@H]2[C@@H](/C=C(\C)C(=O)[C@@]3(O)C[C@H](C)[C@H](O)[C@@H]3[C@H]1O)C2(C)C	Non-Toxic
C=C1CC[C@H]2[C@@H](/C=C(\C)C(=O)[C@@]3(OC(C)=O)C[C@H](C)[C@H](OC(=O)c4ccccc4)[C@@H]3[C@H]1OC(C)=O)C2(C)C	Non-Toxic

Molecular target: T2, PXR (NR1I2); CYP3A4 promoter reporter (Homo sapiens, UniProt O75469)
T2 sequence (O75469 whole entry): T1 sequence (O75469 whole entry)
Assay: Agonist activity at human PXR transfected in human HEK293T cells co-transfected with CYP3A4-Luc plasmid at 10 uM incubated for 24 hrs by dual-luciferase reporter gene assay relative to control

fold induction at 24 h, 10 µM	SMILES
6.9	C=C1[C@H](OC(=O)c2cccnc2)C[C@H]2[C@@H](/C=C(\C)C(=O)[C@@]3(OC(C)=O)C[C@H](C)[C@H](OC(=O)c4ccccc4)[C@@H]3[C@H]1OC(C)=O)C2(C)C
4.9	CC(=O)O[C@@H]1[C@H]2[C@@H](OC(=O)c3ccccc3)[C@@H](C)C[C@]2(OC(C)=O)C(=O)/C(C)=C/[C@@H]2[C@H](CC[C@H]1C)C2(C)C
3.4	CC(=O)O[C@H]1[C@@H](C)[C@H](OC(=O)c2ccccc2)C[C@H]2[C@@H](C[C@@H](C)C(=O)[C@@]3(OC(C)=O)C[C@H](C)[C@H](OC(=O)c4ccccc4)[C@H]13)C2(C)C

Source: ChEMBL document CHEMBL4834470, “Lathyrane Diterpenoids as Novel hPXR Agonists: Isolation, Structural Modification, and Structure-Activity Relationships” (ACS Med Chem Lett, 2021)
